Laboratory results: ChEMBL document CHEMBL1221298, “InCl3 mediated one-pot multicomponent synthesis, anti-microbial, antioxidant and anticancer evaluation of 3-pyranyl indole derivatives” (Bioorg Med Chem Lett, 2010)
Converted amounts (≈) assume the structure as drawn. The source made the active and inactive calls. The rule behind the calls is not given here.

What was measured:
Type in all cases: functional
[1] = Antioxidant activity assessed as ABTS radical scavenging activity
Summary of the method: (§1)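 Test samples at 50, 100, 200 and 400 ug/ml were each mixed with 1 ml of freshly prepared ABTS radical cation solution, adjusted to absorbance 0.7–0.9 at 734 nm. Mixtures reacted 2 h in the dark, then absorbance was read at 734 nm against a blank. Scavenging % was taken as the absorbance decrease relative to ABTS solution without test sample.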

MCF7 = experiment: Cytotoxicity against human MCF7 cells after 24 hrs by MTT assay; settings: MCF7, 24 h
Summary of the method: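 Exponentially growing cells plated at 10⁴ cells/well and allowed to attach, then exposed to test compounds or doxorubicin (dissolved in 0.1% DMSO, diluted in medium; range 1–100) for 24 h; controls received medium with 0.1% DMSO. MTT (1 mg/ml) added for 4 h at 37 °C, formazan dissolved in DMSO, absorbance read at 540 nm; % cytotoxicity calculated from blank-corrected absorbances versus control.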

Bacillus cereus [2] = experiment: Antimicrobial activity against Bacillus cereus ATCC 11778 at 100 ug/ml after 24 hrs by paper disk diffusion method; settings: ATCC 11778, 24 h, read-out: IZ
[3] = Antioxidant activity assessed as ABTS radical scavenging activity at 200 ug/ml; summary of the method: as §1
Staphylococcus aureus [4] = experiment: microbe, parasite or virus in culture; settings: ATCC 9144, 24 h
Escherichia coli [5] = experiment: microbe, parasite or virus in culture; settings: ATCC 25922, 24 h, read-out: IZ
[6] = tested on: Radical scavenging activity; experiment: Antioxidant activity assessed as DPPH radical scavenging activity at 200 ug/ml
Summary of the method: (§2)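 Each test sample was mixed with 1 ml DPPH in methanol, incubated at 37 °C for 30 min, and read spectrophotometrically at 517 nm with a blank reading. Scavenging % was expressed as the absorbance decrease at 517 nm relative to DPPH solution without test sample.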

[7] = Antioxidant activity assessed as ABTS radical scavenging activity at 50 ug/ml; summary of the method: as §1
Klebsiella pneumoniae [8] = experiment: microbe, parasite or virus in culture; settings: ATCC 11298, 24 h, read-out: IZ
[9] = tested on: Radical scavenging activity; experiment: Antioxidant activity assessed as DPPH radical scavenging activity at 50 ug/ml; summary of the method: as §2
[10] = tested on: Radical scavenging activity; experiment: Antioxidant activity assessed as DPPH radical scavenging activity; summary of the method: as §2
[11] = Antioxidant activity assessed as ABTS radical scavenging activity at 100 ug/ml; summary of the method: as §1
Bacillus cereus [12] = experiment: microbe, parasite or virus in culture; settings: ATCC 11778, 24 h
[13] = tested on: Radical scavenging activity; experiment: Antioxidant activity assessed as DPPH radical scavenging activity at 100 ug/ml; summary of the method: as §2
Staphylococcus aureus [14] = experiment: microbe, parasite or virus in culture; settings: ATCC 9144, 24 h, read-out: IZ
[15] = Antioxidant activity assessed as ABTS radical scavenging activity at 400 ug/ml; summary of the method: as §1
Klebsiella pneumoniae [16] = experiment: microbe, parasite or virus in culture; settings: ATCC 11298, 24 h
[17] = tested on: Radical scavenging activity; experiment: Antioxidant activity assessed as DPPH radical scavenging activity at 400 ug/ml; summary of the method: as §2
Escherichia coli [18] = experiment: microbe, parasite or virus in culture; settings: ATCC 25922, 24 h

IC50 [1] [µg/mL]	MIC (Staphylococcus aureus [4]) [µg/mL]	IC50 [10] [µg/mL]	MIC (Bacillus cereus [12]) [µg/mL]	MIC (Klebsiella pneumoniae [16]) [µg/mL]	MIC (Escherichia coli [18]) [µg/mL]	Structure (SMILES)	zone of inhibition at 100 µg/mL (Bacillus cereus [2]) [mm]	Activity ([3]; at 200 µg/mL) [%]	zone of inhibition at 100 µg/mL (Escherichia coli [5]) [mm]	Activity ([6]; at 200 µg/mL) [%]	Activity ([7]; at 50 µg/mL) [%]	zone of inhibition at 100 µg/mL (Klebsiella pneumoniae [8]) [mm]	Activity ([9]; at 50 µg/mL) [%]	Activity ([11]; at 100 µg/mL) [%]	Activity ([13]; at 100 µg/mL) [%]	zone of inhibition at 100 µg/mL (Staphylococcus aureus [14]) [mm]	Activity ([15]; at 400 µg/mL) [%]	Activity ([17]; at 400 µg/mL) [%]	further results
650 (≈ 3690 µM)	–	< 50	–	–	–	O=C1O[C@H]([C@@H](O)CO)C(O)=C1O [ASCORBIC ACID]	–	31.5	–	82.3	28.8	–	77.2	29.7	79.7	–	33.4	85.3	–
993.66 (≈ 2940 µM)	15.2 (≈ 44.9 µM)	308.2 (≈ 911 µM)	18.5 (≈ 54.7 µM)	20.2 (≈ 59.7 µM)	19.6 (≈ 57.9 µM)	N#CC1=C(N)OC(c2c[nH]c3ccccc23)=C(C#N)C1c1ccccc1 (stereo not drawn)	16	24.5	18	49.7	14.4	18	38	19.3	46	22	26.7	51.2	–
–	–	–	–	–	–	COc1cccc2c1C(=O)c1c(O)c3c(c(O)c1C2=O)C[C@@](O)(C(=O)CO)C[C@@H]3O[C@H]1C[C@H](N)[C@H](O)[C@H](C)O1 [DOXORUBICIN]	–	–	–	–	–	–	–	–	–	–	–	–	GI50 (MCF7): 0.02 µM; TGI (MCF7): 0.21 µM
> 1000	12.4 (≈ 33.3 µM)	467.49 (≈ 1250 µM)	16.4 (≈ 44 µM)	16.1 (≈ 43.2 µM)	16.5 (≈ 44.3 µM)	N#CC1=C(N)OC(c2c[nH]c3ccccc23)=C(C#N)C1c1ccccc1Cl (stereo not drawn)	17	14.5	21	39.6	8.5	20	27.9	10.4	34	24	21.4	45.7	–
> 1000	22.3 (≈ 63.3 µM)	1590.74 (≈ 4510 µM)	25.8 (≈ 73.2 µM)	25.1 (≈ 71.2 µM)	36.3 (≈ 103 µM)	Cc1ccc(C2C(C#N)=C(N)OC(c3c[nH]c4ccccc34)=C2C#N)cc1 (stereo not drawn)	14	6.2	15	28.9	5.2	17	24.8	5.5	25.8	20	8.5	30.4	–
> 1000	23.5 (≈ 50.9 µM)	1779.24 (≈ 3860 µM)	28.7 (≈ 62.2 µM)	24.8 (≈ 53.8 µM)	27.3 (≈ 59.2 µM)	N#CC1=C(N)OC(c2c[nH]c3ccccc23)=C(C#N)C1c1cc(Br)c2c(c1)OCO2 (stereo not drawn)	13	10	17	25.8	5.7	16	20.3	6.4	23.8	19	12.5	22.8	–
880.3 (≈ 1840 µM)	21 (≈ 44 µM)	< 50	24.5 (≈ 51.3 µM)	33.4 (≈ 70 µM)	29.5 (≈ 61.8 µM)	COc1cc(Br)c(C2C(C#N)=C(N)OC(c3c[nH]c4ccccc34)=C2C#N)cc1OC (stereo not drawn)	14	24.2	16	57.3	18.5	19	51.7	20.5	53.8	20	26.7	64.4	–
–	27.5 (≈ 65.9 µM)	–	24 (≈ 57.5 µM)	26.3 (≈ 63 µM)	30.2 (≈ 72.4 µM)	N#CC1=C(N)OC(c2c[nH]c3ccccc23)=C(C#N)C1c1cccc(Br)c1 (stereo not drawn)	14	–	14	–	–	14	–	–	–	16	–	–	Activity [1]: inactive; Activity [3]: inactive; Activity [6]: inactive; Activity [7]: inactive; Activity [9]: inactive; Activity [10]: inactive; Activity [11]: inactive; Activity [13]: inactive; Activity [15]: inactive; Activity [17]: inactive
–	24 (≈ 62.6 µM)	–	35.4 (≈ 92.3 µM)	25.5 (≈ 66.5 µM)	27.5 (≈ 71.7 µM)	N#CC1=C(N)OC(c2c[nH]c3ccccc23)=C(C#N)C1c1cccc([N+](=O)[O-])c1 (stereo not drawn)	13	–	16	–	–	15	–	–	–	19	–	–	Activity [1]: inactive; Activity [3]: inactive; Activity [6]: inactive; Activity [7]: inactive; Activity [9]: inactive; Activity [10]: inactive; Activity [11]: inactive; Activity [13]: inactive; Activity [15]: inactive; Activity [17]: inactive
900 (≈ 2360 µM)	23.8 (≈ 62.4 µM)	< 50	25.6 (≈ 67.1 µM)	25.2 (≈ 66.1 µM)	26.7 (≈ 70 µM)	CN(C)c1ccc(C2C(C#N)=C(N)OC(c3c[nH]c4ccccc34)=C2C#N)cc1 (stereo not drawn)	15	20.5	17	74.6	14.4	16	72.1	18.5	73.1	18	26.7	75.7	–
–	13.4 (≈ 35.9 µM)	–	19 (≈ 51 µM)	17.5 (≈ 46.9 µM)	21.5 (≈ 57.7 µM)	N#CC1=C(N)OC(c2c[nH]c3ccccc23)=C(C#N)C1c1ccc(Cl)cc1 (stereo not drawn)	18	–	19	–	–	18	–	–	–	23	–	–	Activity [1]: inactive; Activity [3]: inactive; Activity [6]: inactive; Activity [7]: inactive; Activity [9]: inactive; Activity [10]: inactive; Activity [11]: inactive; Activity [13]: inactive; Activity [15]: inactive; Activity [17]: inactive
> 1000	25 (≈ 70.9 µM)	1371.65 (≈ 3890 µM)	27.8 (≈ 78.9 µM)	27.2 (≈ 77.2 µM)	26 (≈ 73.8 µM)	Cc1ccccc1C1C(C#N)=C(N)OC(c2c[nH]c3ccccc23)=C1C#N (stereo not drawn)	15	21.4	16	28.3	10.4	15	25.8	17.2	27.4	16	25.7	32.5	–
858.69 (≈ 2330 µM)	15.4 (≈ 41.8 µM)	< 50	24.5 (≈ 66.5 µM)	19.6 (≈ 53.2 µM)	23.4 (≈ 63.5 µM)	COc1ccc(C2C(C#N)=C(N)OC(c3c[nH]c4ccccc34)=C2C#N)cc1 (stereo not drawn)	16	26.4	18	59.9	12.4	19	53.6	20	56.9	21	28.7	60.2	–

Structure (SMILES)	IC50 [1] [µg/mL]	MIC (Staphylococcus aureus [4]) [µg/mL]	IC50 [10] [µg/mL]	MIC (Bacillus cereus [12]) [µg/mL]	MIC (Klebsiella pneumoniae [16]) [µg/mL]	MIC (Escherichia coli [18]) [µg/mL]	zone of inhibition at 100 µg/mL (Bacillus cereus [2]) [mm]	Activity ([3]; at 200 µg/mL) [%]	zone of inhibition at 100 µg/mL (Escherichia coli [5]) [mm]	Activity ([6]; at 200 µg/mL) [%]	Activity ([7]; at 50 µg/mL) [%]	zone of inhibition at 100 µg/mL (Klebsiella pneumoniae [8]) [mm]	Activity ([9]; at 50 µg/mL) [%]	Activity ([11]; at 100 µg/mL) [%]	Activity ([13]; at 100 µg/mL) [%]	zone of inhibition at 100 µg/mL (Staphylococcus aureus [14]) [mm]	Activity ([15]; at 400 µg/mL) [%]	Activity ([17]; at 400 µg/mL) [%]	further results
N#CC1=C(N)OC(c2c[nH]c3ccccc23)=C(C#N)C1c1ccc(Br)cc1 (stereo not drawn)	947.09 (≈ 2270 µM)	21.3 (≈ 51 µM)	117.8 (≈ 282 µM)	28 (≈ 67.1 µM)	26.3 (≈ 63 µM)	25.4 (≈ 60.9 µM)	14	10.6	15	54.3	14.2	16	46.7	14.6	49.7	20	22.7	57.8	GI50 (MCF7): 21.8 µM; LC50 (concentration killing 50% of cells) (MCF7): > 100 µM; TGI (MCF7): 48.1 µM
O=C(O)c1cn(C2CC2)c2cc(N3CCNCC3)c(F)cc2c1=O [CIPROFLOXACIN]	–	0.2 (≈ 0.604 µM)	–	0.3 (≈ 0.905 µM)	0.1 (≈ 0.302 µM)	–	25	–	27	–	–	26	–	–	–	26	–	–	–
